Source: ChEMBL document CHEMBL5678806, “NMS-P937, an orally available, specific small-molecule polo-like kinase 1 inhibitor with antitumor activity in solid and hematologic malignancies” (Mol Cancer Ther, 2012)
The source made the active and inactive calls. The rule behind the calls is not given here.

What was measured:
[1] = Antiproliferative activity against human TF-1a cells assessed as inhibition of cell growth incubated for 72 hrs by cell-titer glo assay; format: functional, cell-based
Insulin receptor = Insulin receptor (Homo sapiens, UniProt P06213); assay: Inhibition of N-terminal His6-tagged recombinant human IR (1005 to 1310 residues) expressed in baculovirus infected Sf21 cells assessed as residual activity at 1 uM relative to control
Chain of Insulin receptor (P06213 28-758 limits assumed): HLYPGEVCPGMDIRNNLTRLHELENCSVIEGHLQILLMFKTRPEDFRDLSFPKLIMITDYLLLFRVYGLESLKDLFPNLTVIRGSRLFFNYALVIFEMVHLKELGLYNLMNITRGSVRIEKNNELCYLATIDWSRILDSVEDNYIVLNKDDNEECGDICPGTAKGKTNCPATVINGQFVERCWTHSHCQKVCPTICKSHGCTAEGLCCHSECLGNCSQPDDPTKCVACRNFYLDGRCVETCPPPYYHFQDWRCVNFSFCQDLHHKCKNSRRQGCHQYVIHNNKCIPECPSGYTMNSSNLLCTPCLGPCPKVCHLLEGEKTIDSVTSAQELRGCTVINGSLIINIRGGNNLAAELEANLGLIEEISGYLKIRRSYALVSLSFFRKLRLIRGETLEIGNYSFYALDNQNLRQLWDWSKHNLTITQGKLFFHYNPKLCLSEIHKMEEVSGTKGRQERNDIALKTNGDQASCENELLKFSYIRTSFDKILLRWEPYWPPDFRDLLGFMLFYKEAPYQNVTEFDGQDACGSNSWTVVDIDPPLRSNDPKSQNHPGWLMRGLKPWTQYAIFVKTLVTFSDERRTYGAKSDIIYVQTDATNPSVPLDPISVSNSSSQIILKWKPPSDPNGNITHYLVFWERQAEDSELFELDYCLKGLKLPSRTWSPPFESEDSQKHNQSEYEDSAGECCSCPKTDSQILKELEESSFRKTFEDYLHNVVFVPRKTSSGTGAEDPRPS
Chain of Insulin receptor (P06213 763-1382 limits assumed): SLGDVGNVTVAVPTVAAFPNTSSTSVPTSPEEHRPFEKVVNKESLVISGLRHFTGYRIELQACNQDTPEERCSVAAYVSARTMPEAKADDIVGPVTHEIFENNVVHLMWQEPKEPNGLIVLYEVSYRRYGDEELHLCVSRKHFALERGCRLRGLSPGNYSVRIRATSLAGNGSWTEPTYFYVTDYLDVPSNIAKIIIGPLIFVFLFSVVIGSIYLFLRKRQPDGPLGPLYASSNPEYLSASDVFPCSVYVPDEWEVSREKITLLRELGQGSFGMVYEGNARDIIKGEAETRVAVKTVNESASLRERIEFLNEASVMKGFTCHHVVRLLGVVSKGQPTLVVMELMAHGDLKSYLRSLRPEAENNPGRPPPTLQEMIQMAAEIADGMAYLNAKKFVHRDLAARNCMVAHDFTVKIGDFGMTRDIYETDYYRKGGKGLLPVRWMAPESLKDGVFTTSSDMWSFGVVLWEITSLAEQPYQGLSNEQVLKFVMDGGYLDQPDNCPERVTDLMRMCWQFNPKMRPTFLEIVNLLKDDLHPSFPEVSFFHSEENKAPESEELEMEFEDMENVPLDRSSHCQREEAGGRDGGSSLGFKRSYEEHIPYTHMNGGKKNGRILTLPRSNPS

NHDF = assay: Induction of DNA damage in human NHDF cells assessed as H2AX phosphorylation at 0.5 to 1 uM incubated for 8 hrs followed by compound washout and measured after 24 to 48 hrs by Western blotting analysis; format: toxicity, cell-based; settings: dose 0.5-1 µM
A2780 [2] = assay: In vivo inhibition of PLK1 in human A2780 cells xenografted in nu/nu mouse assessed as decreased TCTP phosphorylation on Ser46 at 60 mg/kg, po administered for 6 to 12 hrs by immunohistochemistry analysis; format: functional, organism-based; settings: time lower 6.0 hrs, time upper […]
[3] = Antitumor activity against human Acute myeloid leukemic cell xenografted in nu/nu mouse assessed as increase in median survival time at 120 mg/kg, po administered for 2 days and measured after 10 days (reference value: 34 days); format: functional, Leukemia cell; settings: time 2 day
[4] = Half-life in Sprague-Dawley rat at 10 mg/kg, po by LC-MS analysis; format: ADME, organism-based; settings: in vivo
MDA-MB-435S = assay: Antiproliferative activity against human MDA-MB-435S cells assessed as inhibition of cell growth incubated for 72 hrs by cell-titer glo assay; format: functional, cell-based
In short: (§1)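 Cells seeded at 10,000–30,000/cm² (adherent) or 100,000/mL (nonadherent) in medium with 10% fetal calf serum; after 24 h, treated in duplicate with serial dilutions for 72 h. Viable cell number read by CellTiter-Glo luminescence; IC50 from sigmoidal fit; at least two independent experiments.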

U2OS = assay: Induction of apoptosis in human U2OS cells assessed as colocalization of cells by measuring activation of caspase 3 incubated for 24 hrs by DRAQ 5 staining based high content imaging assay relative to control; format: functional
[5] = target: Mitogen-activated protein kinase kinase kinase 5 (Homo sapiens) (UniProt Q99683); assay: Inhibition of N-Terminal GST and C-terminal His6-tagged recombinant human ASK1 (649 to 946 residues) expressed in E. coli cell assessed as residual activity at 0.1 uM relative to control
SH-SY5Y = assay: Antiproliferative activity against human SH-SY5Y cells assessed as inhibition of cell growth incubated for 72 hrs by cell-titer glo assay; format: functional, cell-based
PANC-1 = assay: Antiproliferative activity against human PANC-1 cells assessed as inhibition of cell growth incubated for 72 hrs by cell-titer glo assay; format: functional, cell-based; settings: PANC-1, 72 h
In short: (§2)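 Cells from ATCC or ECACC, kept in supplier-recommended medium with 1% penicillin-streptomycin at 37°C, 5% CO₂. Seeded at 10,000–30,000/cm² (adherent) or 100,000/mL (nonadherent) in medium with 10% fetal calf serum. Dosed after 24 h in duplicate with serial dilutions. Viable cells read by CellTiter-Glo 72 h later. IC50 from sigmoidal fit. At least two independent experiments.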

[6] = test system: Platelet-derived growth factor receptor alpha (Homo sapiens), P16234 [D842V]; assay: Inhibition of N-terminal His6-tagged recombinant human PDGFRalpha (550 to end residues) D842V mutant expressed in baculovirus infected Sf21 cells assessed as residual activity at 0.1 uM relative to control
JIMT-1 = assay: Antiproliferative activity against human JIMT-1 cells assessed as inhibition of cell growth incubated for 72 hrs by cell-titer glo assay; format: functional, cell-based; settings: JIMT-1, 72 h; in short: as §1
COLO 205 = assay: Antitumor activity against human COLO 205 cells xenografted in nu/nu mouse assessed as tumor growth inhibition at 60 mg/kg, po administered for 10 days; format: functional, organism-based; settings: time 10.0 day
T84 = assay: Antiproliferative activity against human T84 cells assessed as inhibition of cell growth incubated for 72 hrs by cell-titer glo assay; format: functional, cell-based; settings: T84, 72 h
SU-DHL-8 = assay: Antiproliferative activity against human SU-DHL-8 cells assessed as inhibition of cell growth incubated for 72 hrs by cell-titer glo assay; format: functional, cell-based; settings: SU-DHL-8, 72 h
KARPAS-299 = assay: Antiproliferative activity against human KARPAS-299 cells assessed as inhibition of cell growth incubated for 72 hrs by cell-titer glo assay; format: functional, cell-based; settings: KARPAS-299, 72 h; in short: as §1
[7] = target: Casein kinase I isoform delta (Homo sapiens) (UniProt P48730); assay: Inhibition of N-terminal GST-tagged recombinant human CK1delta (1 to 294 residues) expressed in E. coli assessed as residual activity at 1 uM relative to control
Chain of Casein kinase I isoform delta (Homo sapiens) (P48730 whole entry, looked up, the tested form may be a part, canonical isoform): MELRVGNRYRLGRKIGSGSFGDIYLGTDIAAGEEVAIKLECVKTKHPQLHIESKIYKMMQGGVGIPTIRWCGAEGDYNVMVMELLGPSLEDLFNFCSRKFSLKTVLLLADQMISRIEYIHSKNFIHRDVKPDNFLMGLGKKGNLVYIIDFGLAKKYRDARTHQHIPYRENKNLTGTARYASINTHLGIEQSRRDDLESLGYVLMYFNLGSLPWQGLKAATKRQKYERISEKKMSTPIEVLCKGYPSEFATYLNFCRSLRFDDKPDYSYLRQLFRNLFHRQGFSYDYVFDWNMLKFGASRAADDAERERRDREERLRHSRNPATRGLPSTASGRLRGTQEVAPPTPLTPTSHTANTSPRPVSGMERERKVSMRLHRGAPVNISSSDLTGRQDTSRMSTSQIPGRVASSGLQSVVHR

[8] = target: Dual specificity protein kinase CLK2 (Homo sapiens) (UniProt P49760); assay: Inhibition of N-terminal GST-tagged recombinant human CLK2 (138 to end residues) expressed in baculovirus infected Sf21 cells assessed as residual activity at 0.1 uM relative to control
[9] = target: Glycogen synthase kinase-3 beta (Homo sapiens, UniProt P49841); assay: Inhibition of GSK3beta (unknown origin) in presence of [gamma-33P]ATP
Chain of Glycogen synthase kinase-3 beta (P49841 whole entry): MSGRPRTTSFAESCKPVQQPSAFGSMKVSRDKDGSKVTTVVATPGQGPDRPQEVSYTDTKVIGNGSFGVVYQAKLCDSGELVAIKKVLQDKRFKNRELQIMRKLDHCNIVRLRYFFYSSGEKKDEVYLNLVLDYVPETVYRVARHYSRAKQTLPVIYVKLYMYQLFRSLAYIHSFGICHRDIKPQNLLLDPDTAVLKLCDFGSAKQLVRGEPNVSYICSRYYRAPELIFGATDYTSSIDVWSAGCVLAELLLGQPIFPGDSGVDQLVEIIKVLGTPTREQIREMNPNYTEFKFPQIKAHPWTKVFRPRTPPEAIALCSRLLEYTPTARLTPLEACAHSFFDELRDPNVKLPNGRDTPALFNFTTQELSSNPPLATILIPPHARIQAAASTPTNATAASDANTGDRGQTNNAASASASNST

Casein kinase 2 = Casein kinase 2 (Homo sapiens, UniProt P67870+P68400+P19784+Q8NEV1); assay: Inhibition of CK2 (unknown origin) at 10 micromol/L in presence of [gamma-33P]ATP relative to control; format: protein assay; settings: dose 10.0 µmol/L
A2780 [10] = assay: Induction of DNA damage in human A2780 cells assessed as H2AX phosphorylation at 0.5 to 1 uM incubated for 8 hrs by Western blotting analysis; format: functional, cell-based; settings: dose 0.5-1 µM
[11] = Antiproliferative activity against human SUPM2 cells assessed as inhibition of cell growth incubated for 72 hrs by cell-titer glo assay; format: functional, cell-based; settings: SUP-M2, 72 h
[12] = target: CDC7/DBF4 (Cell division cycle 7-related protein kinase/Activator of S phase kinase) (Homo sapiens, UniProt O00311); assay: Inhibition of CDC7/DBF4 (unknown origin) in presence of [gamma-33P]ATP; format: protein-complex assay
Chain of CDC7/DBF4 (Cell division cycle 7-related protein kinase/Activator of S phase kinase) (Q9UBU7 whole entry): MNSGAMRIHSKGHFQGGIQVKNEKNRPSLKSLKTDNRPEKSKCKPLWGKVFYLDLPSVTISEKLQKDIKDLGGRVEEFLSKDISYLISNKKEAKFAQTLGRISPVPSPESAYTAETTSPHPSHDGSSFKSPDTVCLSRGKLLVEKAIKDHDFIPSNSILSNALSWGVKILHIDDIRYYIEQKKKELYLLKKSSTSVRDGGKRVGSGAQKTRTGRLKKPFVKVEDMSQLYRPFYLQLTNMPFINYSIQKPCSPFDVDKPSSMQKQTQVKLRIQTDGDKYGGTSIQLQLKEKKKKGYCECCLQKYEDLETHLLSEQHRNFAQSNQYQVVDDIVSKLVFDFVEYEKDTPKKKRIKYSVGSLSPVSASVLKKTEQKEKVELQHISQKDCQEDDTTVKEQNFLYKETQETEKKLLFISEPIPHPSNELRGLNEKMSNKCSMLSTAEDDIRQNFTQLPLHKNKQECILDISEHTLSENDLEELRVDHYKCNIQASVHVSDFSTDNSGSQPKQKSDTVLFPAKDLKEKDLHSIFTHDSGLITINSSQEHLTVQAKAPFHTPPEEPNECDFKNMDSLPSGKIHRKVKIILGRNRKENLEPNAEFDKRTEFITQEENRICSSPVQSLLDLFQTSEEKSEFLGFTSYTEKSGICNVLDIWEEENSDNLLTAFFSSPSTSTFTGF
Chain of CDC7/DBF4 (Cell division cycle 7-related protein kinase/Activator of S phase kinase) (O00311 whole entry): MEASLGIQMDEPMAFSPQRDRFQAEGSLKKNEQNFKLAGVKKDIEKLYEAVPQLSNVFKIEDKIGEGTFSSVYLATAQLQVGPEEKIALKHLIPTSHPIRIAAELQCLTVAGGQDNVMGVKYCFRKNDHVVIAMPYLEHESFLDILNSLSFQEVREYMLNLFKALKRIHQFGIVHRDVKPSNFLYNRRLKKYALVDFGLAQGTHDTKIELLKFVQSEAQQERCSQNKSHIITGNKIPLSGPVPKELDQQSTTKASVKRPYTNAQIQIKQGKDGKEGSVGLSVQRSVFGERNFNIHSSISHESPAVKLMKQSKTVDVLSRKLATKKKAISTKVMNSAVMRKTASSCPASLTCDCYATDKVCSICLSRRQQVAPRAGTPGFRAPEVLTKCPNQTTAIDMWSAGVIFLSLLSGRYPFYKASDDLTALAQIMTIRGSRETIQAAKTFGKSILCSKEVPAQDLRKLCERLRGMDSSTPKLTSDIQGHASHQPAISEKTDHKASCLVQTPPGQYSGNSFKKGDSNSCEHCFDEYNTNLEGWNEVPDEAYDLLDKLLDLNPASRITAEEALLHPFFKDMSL

NCI-H146 = assay: Antiproliferative activity against human NCI-H146 cells assessed as inhibition of cell growth incubated for 72 hrs by cell-titer glo assay; format: functional, cell-based; settings: NCI-H146, 72 h; in short: as §2
[13] = target: Casein kinase I isoform gamma-3 (Homo sapiens) (UniProt Q9Y6M4); assay: Inhibition of N-terminal 6His-tagged recombinant human CK1gamma3 (1 to 330 residues) expressed in baculovirus infected Sf21 cells assessed as residual activity at 1 uM relative to control
Chain of Casein kinase I isoform gamma-3 (Homo sapiens) (Q9Y6M4 whole entry, looked up, the tested form may be a part, canonical isoform): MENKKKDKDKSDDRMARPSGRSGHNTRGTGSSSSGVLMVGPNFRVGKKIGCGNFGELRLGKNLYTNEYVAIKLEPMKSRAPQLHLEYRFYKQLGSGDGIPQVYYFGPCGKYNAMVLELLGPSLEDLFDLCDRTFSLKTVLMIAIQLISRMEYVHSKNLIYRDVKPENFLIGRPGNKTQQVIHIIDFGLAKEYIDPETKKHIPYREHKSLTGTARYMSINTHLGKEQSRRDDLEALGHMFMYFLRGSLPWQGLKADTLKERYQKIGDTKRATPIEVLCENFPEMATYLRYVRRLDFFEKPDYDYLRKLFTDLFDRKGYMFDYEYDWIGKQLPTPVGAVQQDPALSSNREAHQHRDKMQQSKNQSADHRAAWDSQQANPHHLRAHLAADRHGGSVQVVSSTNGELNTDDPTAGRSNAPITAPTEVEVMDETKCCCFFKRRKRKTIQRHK

[14] = target: Tyrosine-protein kinase JAK3 (Homo sapiens, UniProt P52333); assay: Inhibition of JAK3 (unknown origin) in presence of [gamma-33P]ATP
Chain of Tyrosine-protein kinase JAK3 (P52333 whole entry): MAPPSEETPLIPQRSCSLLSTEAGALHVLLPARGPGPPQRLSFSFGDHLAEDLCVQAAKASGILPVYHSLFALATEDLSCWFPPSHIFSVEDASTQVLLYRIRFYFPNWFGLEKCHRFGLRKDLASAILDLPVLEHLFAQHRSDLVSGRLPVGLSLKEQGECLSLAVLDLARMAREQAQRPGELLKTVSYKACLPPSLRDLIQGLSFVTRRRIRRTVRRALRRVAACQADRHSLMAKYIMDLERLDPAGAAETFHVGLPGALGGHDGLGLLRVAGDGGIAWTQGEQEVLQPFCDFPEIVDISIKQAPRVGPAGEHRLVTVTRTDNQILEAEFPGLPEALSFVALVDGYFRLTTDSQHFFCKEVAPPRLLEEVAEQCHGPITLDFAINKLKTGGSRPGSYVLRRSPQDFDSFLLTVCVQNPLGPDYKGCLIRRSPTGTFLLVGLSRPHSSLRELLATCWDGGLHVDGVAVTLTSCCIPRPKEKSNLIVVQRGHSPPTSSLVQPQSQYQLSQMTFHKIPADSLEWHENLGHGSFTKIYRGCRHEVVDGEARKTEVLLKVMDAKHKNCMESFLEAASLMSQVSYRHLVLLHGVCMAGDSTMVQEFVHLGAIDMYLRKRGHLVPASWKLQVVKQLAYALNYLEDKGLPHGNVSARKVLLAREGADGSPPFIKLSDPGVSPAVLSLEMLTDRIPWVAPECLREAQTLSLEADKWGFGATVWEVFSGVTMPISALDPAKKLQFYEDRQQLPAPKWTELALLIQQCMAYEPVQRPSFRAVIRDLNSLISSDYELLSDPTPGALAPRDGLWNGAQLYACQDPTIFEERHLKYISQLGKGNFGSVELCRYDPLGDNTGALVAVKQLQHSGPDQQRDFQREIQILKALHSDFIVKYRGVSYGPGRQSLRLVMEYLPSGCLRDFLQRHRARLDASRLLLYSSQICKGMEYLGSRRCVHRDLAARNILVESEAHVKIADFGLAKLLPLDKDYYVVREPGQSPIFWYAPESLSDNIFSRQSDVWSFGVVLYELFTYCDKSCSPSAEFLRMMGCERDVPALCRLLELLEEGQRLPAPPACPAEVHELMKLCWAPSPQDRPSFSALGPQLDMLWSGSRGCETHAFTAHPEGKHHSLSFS

HOP-62 = assay: Antiproliferative activity against human HOP-62 cells assessed as inhibition of cell growth incubated for 72 hrs by cell-titer glo assay; format: functional, cell-based; settings: HOP-62, 72 h; in short: as §1
COLO 320 = assay: Antiproliferative activity against human COLO 320 cells assessed as inhibition of cell growth incubated for 72 hrs by cell-titer glo assay; format: functional, cell-based; settings: COLO 320, 72 h
In short: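 Cells seeded 10,000–30,000/cm² (adherent) or 100,000/mL (suspension) in medium with 10% fetal calf serum; after 24 h treated in duplicate with serial dilutions for 72 h. Viable cells read by CellTiter-Glo luminescence; IC50 from sigmoidal fit; at least two independent experiments.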

Q: Which IC50 [1] does the source give for CN1CCN(c2ccc(OC(F)(F)F)c(Nc3ncc4c(n3)-c3c(c(C(N)=O)nn3CCO)CC4)c2)CC1 [ONVANSERTIB] here?
A: 1780 nM

Q: And the Activity (Insulin receptor)?
A: 90%

Q: What about the Activity (NHDF) of the same molecule?
A: Non-Toxic

Q: And the inhibition (A2780 [2])?
A: Active

Q: What about the Time [3] of the same molecule?
A: 50 days

Q: What about the half-life [4] of the same molecule?
A: 3.1 h

Q: And the IC50 (MDA-MB-435S)?
A: 23 nM

Q: What about the Activity (U2OS) of the same molecule?
A: 13%

Q: And the Activity [5]?
A: 123%

Q: And the IC50 (SH-SY5Y)?
A: 30 nM

Q: What about the IC50 (PANC-1) of the same molecule?
A: 184 nM

Q: And the Activity [6]?
A: 122%

Q: And the IC50 (JIMT-1)?
A: 105 nM

Q: And the TGI (COLO 205)?
A: Active

Q: What about the IC50 (T84) of the same molecule?
A: 174 nM

Q: What about the IC50 (SU-DHL-8) of the same molecule?
A: 31 nM

Q: What about the IC50 (KARPAS-299) of the same molecule?
A: 53 nM

Q: And the Activity [7]?
A: 73%

Q: What about the Activity [8] of the same molecule?
A: 52%

Q: And the IC50 [9]?
A: > 10000 nM

Q: What about the inhibition (Casein kinase 2) of the same molecule?
A: 89.7%

Q: And the Activity (A2780 [10])?
A: Active

Q: And the IC50 [11]?
A: 43 nM

Q: And the IC50 [12]?
A: > 10000 nM

Q: What about the IC50 (NCI-H146) of the same molecule?
A: 339 nM

Q: And the Activity [13]?
A: 39%

Q: What about the IC50 [14] of the same molecule?
A: > 10000 nM

Q: What about the IC50 (HOP-62) of the same molecule?
A: 209 nM

Q: What about the IC50 (COLO 320) of the same molecule?
A: 192 nM
